# BAP1 block – inhibitors of BAP1 deubiquitinase, primary screen, biochemical, Ub-AMC fluorescence, kinetic; AID 436, 2006; recombinant BAP1, Ub-AMC hydrolysis fluorescence kinetic; active compounds read low; 72,000 tested, 0.48% active; calls only at 20 µM; Ubiquitin carboxyl-terminal hydrolase BAP1 (Homo sapiens), Q92560;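 active means activity remaining at or below 50% of control, provided the compound also passes the data quality filters; inactive means the rest, including low values that fail the filters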;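 further: 100% = DMSO wells rate and 0% = substrate alone blank rate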
# Ecoli tolC – growth inhibitors of E. coli tolC mutant, primary screen, strain BW25113 ΔtolC::kan, 384-well; OD615; growth inhibition, % at 10 µM (by protocol); 65,000 tested, 2.2% active;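 active means growth inhibition at or above a cutoff equal to the mean over every tested compound plus 3 SD, cut at about 60% in these data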;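 further: growth measured after 20 h incubation at 37 °C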
#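 Test system – E. coli BW25113 ΔtolC::kan, tolC deletion mutant strain · Detection – OD at 615 nm · Buffer or medium – LB with kanamycin 50 µg/mL · Times – 20 h compound exposure of bacteria at 37 °C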
# E coli WT exp – growth inhibitors of wild-type E. coli, primary screen, strain BW25113, expanded library, OD600 | OD600 absorbance | growth inhibition, % at 100 µM | 98,000 tested, 0.15% active | AID 710, 2007;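 active means growth inhibition above about 50% at one test dose, limit read from the data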;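 further: growth measured after 20 h incubation at 37 °C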
# M1 antag – antagonists of rat M1 muscarinic receptor; CHO-M1 cells, Fluo-4 calcium, ACh EC80 antagonist mode; active compounds read low; Muscarinic acetylcholine receptor M1 (Rattus norvegicus), P08482; AID 628, 2007; 64,000 tested, 3.4% active; B-score at 10 µM;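 active means calcium fluorescence response, raw or row-and-column corrected B-score, differing from the plate sample mean either way at a set confidence level, mostly lower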
# Target sequence (P08482 whole entry, looked up): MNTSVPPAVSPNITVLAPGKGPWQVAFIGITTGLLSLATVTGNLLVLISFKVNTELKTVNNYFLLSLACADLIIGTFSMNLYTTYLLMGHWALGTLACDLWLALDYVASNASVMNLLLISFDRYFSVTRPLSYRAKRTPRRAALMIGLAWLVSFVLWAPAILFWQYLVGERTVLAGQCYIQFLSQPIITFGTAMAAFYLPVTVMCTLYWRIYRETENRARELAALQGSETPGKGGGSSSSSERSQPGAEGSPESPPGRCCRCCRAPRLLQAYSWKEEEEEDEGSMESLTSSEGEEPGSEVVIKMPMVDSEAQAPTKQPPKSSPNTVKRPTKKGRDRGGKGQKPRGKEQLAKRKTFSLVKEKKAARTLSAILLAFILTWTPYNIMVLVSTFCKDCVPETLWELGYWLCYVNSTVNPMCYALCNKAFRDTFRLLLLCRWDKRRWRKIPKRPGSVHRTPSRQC
# M1 ag – M1 muscarinic receptor agonists, primary screen, CHO-M1 cells, Fluo-4 calcium, agonist mode; B-score at 10 µM; Fluo-4 calcium fluorescence; active compounds read high; 64,000 tested, 3% active; Muscarinic acetylcholine receptor M1;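 active means fluorescence rise, raw or as B-score row- and column-corrected plate score, outside the 99.7% band of its plate's samples, either direction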
# Hsp90 block – tumor Hsp90 inhibitors, primary screen, cell lysate, fluorescence polarization, NCI-N417 lysate; Cy3B-geldanamycin FP displacement; AID 429, 2006; 64,000 tested, 0.35% active; inhibition, % at 30 µM; Heat shock protein HSP 90-alpha (Homo sapiens), P07900;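 active means inhibition above 50%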;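 further: 0% = tracer plus lysate wells and 100% = tracer alone without lysate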
# Active calls of the source: *; i = inactive; · = not tested or not shown. Sampled rows, rich in hits. Any-hit rate of the full collection: about 5.1%.
SMILES,BAP1 block,Ecoli tolC,E coli WT exp,M1 antag,M1 ag,Hsp90 block
COCCOC(=O)C1=C(C)NC2=C(C(=O)CCC2)C1c1cccc(I)c1 (stereo not given),i,·,·,·,·,·
O=C(Nc1nc2c(s1)CCCC2)c1ccc(-c2ccccc2)cc1,i,·,·,·,·,·
CCC(=O)N1CCN(c2ccc(Cl)cc2NC(=O)Cc2ccccc2)CC1,i,43,-2,0.71,0.019,2
Cc1c(-c2nc(N)nc(Nc3ccccc3)n2)oc2ccccc12,·,98*,-13,-0.76,-0.028,0
O=C(O)C1CCC(=O)N1C1c2ccccc2Oc2ccccc21 (stereo not given),i,-11,6,-0.8,0.29,-1
COc1ccc(N(CC(=O)NC2CCCC2)C(=O)Cn2nnc(-c3ccc(F)cc3)n2)cc1OC,i,-11,-4,0.0054,0.89,0
Cc1cccc(N(C)C(=O)c2cc3cc4ccc(C)cc4nc3o2)c1,i,96*,-10,0.7,1.1,0
CCC(C)c1ccc(NC(=O)C(C)Oc2cccc(Cl)c2)cc1 (stereo not given),i,·,·,·,·,·
COc1cccc(N2C(=O)C(O)=C(C(C)=O)C2c2ccc(OC)c(OC)c2)c1 (stereo not given),i,7,-3,0.57*,0.2,-1
Cc1cccc(OCc2nc(C#N)c(NCc3ccc4c(c3)OCO4)o2)c1,i,79*,-19,0.047,-0.8,-7
Clc1ccc(Cn2ncc3c(N4CCCCC4)ncnc32)c(Cl)c1,i,73*,1,-0.53,-0.58,1
O=C1CSC(=S)N1Cc1cccnc1,i,4,65*,-0.13,-0.62,-50
CNC(=S)N1CCN(c2c(F)cc3c(=O)c(C(=O)O)cn(C4CC4)c3c2OC)CC1C (stereo not given),·,·,100*,·,·,·
O=C(NCCCN1CCOCC1)NC12CC3CC(CC(C3)C1)C2,i,-10,-4,0.022,0.54,-5
CN(Cc1ccccc1)C(=O)CSc1nc2ccccc2c(=O)n1Cc1ccco1,i,67*,-30,-1.1,1.7,-3
CC1(C)CC(=O)C2=C(C1)Nc1ccccc1N(C(=O)C(F)(F)F)C2c1ccc(-c2ccccc2[N+](=O)[O-])o1 (stereo not given),i,·,·,·,·,·
COc1ccc(CCNc2oc(COc3ccccc3)nc2C#N)cc1,i,10,-11,-0.0029,0.072,-5
CCC(C)NCCNc1cc(OC)cc2cccnc12 (stereo not given),·,·,·,·,·,127*
Cc1ccc2oc(-c3ccc([N+](=O)[O-])cc3)cc(=O)c2c1,i,·,·,·,·,·
COc1ccc(Cl)cc1N1CCN(CCNC(=O)Nc2ccccc2C)CC1,i,63*,5,0.73,-0.48,-10
CC1CCCCC1n1c(=S)[nH]c2ccccc2c1=O (stereo not given),i,100*,-2,-0.54,0.034,-2
N#Cc1ccc(-c2ccc(OC(=O)c3cccnc3)cc2)cc1,i,·,·,·,·,·
CCOC(=O)N1CCC(NC(=O)C2CCN(S(=O)(=O)c3c(C)noc3C)CC2)CC1,i,-6,5,-0.53,-1.3,-4
O=C(c1ccc2ccccc2c1)N1CCN(c2ccc(O)cc2)CC1,i,11,-1,-0.41,-0.7,92*
Cc1ccc(N2C(=O)C3C4C=CC(C4)C3C2=O)cc1Cl (stereo not given),i,·,·,·,·,·
SMILES,BAP1 block,Ecoli tolC,E coli WT exp,M1 antag,M1 ag,Hsp90 block
Nc1nc(Nc2cccc(F)c2)nc2ccccc12,·,25,63*,-0.71,-1,·
CCOC(=O)c1cc(NC(=O)Nc2ccccc2OC)c(C)nc1C,·,·,-15,·,·,·
Cc1ccc(C)c(Cc2cc([N+](=O)[O-])ccc2C)c1,i,·,·,·,·,·
CCCCC(CC)c1nnc(NC(=O)c2ccccc2Br)s1 (stereo not given),i,·,·,·,·,·
Cc1ccc(-c2nnn(CC(=O)N(Cc3cccs3)C(C(=O)NC(C)(C)C)c3ccco3)n2)o1 (stereo not given),i,69*,-8,0.088,-0.71,-1
CCn1c(SCC(=O)c2cc(C)n(C)c2C)nnc1-c1ccccc1,·,·,-1,·,·,·
COc1ccccc1CNc1ncnc2c1cnn2-c1ccccc1,i,61*,·,0.66,-0.38,-2
Cc1cc(C)c2c(n1)nn1c(NCCCn3ccnc3)cc(C)nc21,·,-34,·,-3.3*,0.26,-1
COc1ccc(NC(=O)c2nn3c(c2Br)NC(c2ccc(Br)o2)CC3C(F)(F)F)c(OC)c1 (stereo not given),i,·,·,·,·,·
CCn1c(CSc2nnc3ccccn23)nc2cc(C(=O)O)ccc21,i,-7,0,0.27,0.8,138*
CCOc1cc2[nH]c(=O)n(CC3CCC(C(=O)NC(C)CC)CC3)c(=O)c2cc1OCC (stereo not given),·,-8,·,1.1*,0.46,-1
O=C(NCc1ccc2c(c1)OCO2)c1ccc(-c2ccc(Cl)cc2)o1,·,79*,-21,1.2,0.61,-1
CCCCNC(=O)c1cc2c(=O)n3cccc(C)c3nc2n(CCN2CCOCC2)c1=N,i,7,3,·,·,-11
COc1ccc(C2(O)CC3CCC(C2)N3c2nc(C)cc(C)c2C#N)cc1 (stereo not given),i,85*,-11,-0.039,0.51,-2
COc1ccc(NC(=O)c2cnn3c2NC(c2ccc(F)cc2)CC3C(F)(F)F)c(OC)c1 (stereo not given),i,·,·,·,·,·
C#CCSc1nnc(-c2cccc3ccccc23)o1,i,97*,·,-0.34,-0.4,-2
COC(=O)c1c(NC(=O)c2cccc(F)c2)sc2c1CCC(C(C)(C)C)C2 (stereo not given),i,·,·,·,·,·
O=c1oc2c3c4c(cc2s1)CCCN4CCC3,i,29,5,0.5,-2,69*
Cc1cccc(-n2ncc3c(NCc4ccc5c(c4)OCO5)ncnc32)c1,i,76*,0,0.45,0.043,1
COc1ccc2c(Cl)c(C(=O)N3CCCCC3)sc2c1Cl,i,·,·,·,·,·
CCOC(=O)C1CCCN(C(=O)C2c3ccccc3Oc3ccccc32)C1 (stereo not given),i,18,5,0.68*,-0.37,-2
COc1ccc(-n2nc3c(c2NC(=O)c2cccc(C(F)(F)F)c2)CSC3)cc1,i,·,·,·,·,·
COc1nc(Nc2nc3ccccc3c(=O)[nH]2)nc2ccc(C)cc12,i,1,·,-2.1*,1.5,0
CCOC(=O)CSc1nc2c(c(=O)n1C)C1(CCCC1)Cc1ccccc1-2,i,·,·,·,·,·
CCn1cc(C(=O)NCc2ccccn2)c(=O)c2cc(F)c(N3CCN(C)CC3)cc21,i,13,100*,0.024,0.52,-3

# Bioassay records deposited in PubChem BioAssay by several laboratories.
